We go through 7 compounds from ChEMBL document CHEMBL3632484, “Synthesis and preliminary biological evaluation of a small library of hybrid compounds based on Ugi isocyanide multicomponent reactions with a marine natural product scaffold” (Bioorg Med Chem Lett, 2015).

For series [1], the system named is Mycobacterium tuberculosis. Put plainly: Antimycobacterial activity against Mycobacterium tuberculosis H37Rv ATCC 27294 by microplate alamar blue assay. The series is classed as functional. Put shortly:
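Minimum inhibitory concentration by microplate Alamar blue assay against the H37Rv laboratory strain, reported in μg/mL as the mean of three experiments.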

The test system of the next series is Plasmodium falciparum. Nature of the series: Antiplasmodial activity against chloroquine-susceptible Plasmodium falciparum 3D7 infected in human O+ erythrocytes after 72 hrs by SYBR Green based parasite proliferation assay. The settings on record: 3D7, 72 h. The series is classed as functional, organism-based.
The next series relates to Vero. Nature of the series: Cytotoxicity against African green monkey Vero cells. It counts as cell-based. The settings on record: Chlorocebus sabaeus. Put shortly: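 IC50 in mammalian Vero cells, reported in nM as the mean of three experiments.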
The nature of series [2]: Selectivity index, ratio of IC50 for African green monkey Vero cells to IC50 for chloroquine-susceptible Plasmodium falciparum 3D7. To be noted: read-out: Ratio IC50. It counts as toxicity, cell-based. Put shortly:
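Index calculated as Vero cell IC50 divided by the IC50 against chloroquine-susceptible P. falciparum 3D7. The 3D7 IC50 is the concentration giving 50% parasite survival, reported in nM as the mean ± standard error of three experiments.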

Series [3] can be described thus: Antineuroinflammatory activity in LPS-primed rat neonatal microglia assessed as inhibition of PMA-stimulated release of O2- after 70 mins. The series is classed as functional. Put shortly:
(§1)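 Rat microglia primed with E. coli LPS, then stimulated with PMA (1 μM) for 70 min. Release of superoxide (O2–) and of TXB2 is measured, and the IC50 is the concentration that inhibits release. Short-term viability is checked in parallel by LDH release (LDH50 = 50% of total cellular LDH). Data come from 1–4 independent experiments.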

A short description of series [4]: Antineuroinflammatory activity in LPS-primed rat neonatal microglia assessed as inhibition of PMA-stimulated release of TXB2 after 70 mins. The series is classed as functional. The method, boiled down:
as §1

Series [5] can be described thus: Cytotoxicity against rat neonatal microglia assessed as cell viability by lactate dehydrogenase release assay. To be noted: read-out: LD50 (the source's name). Put shortly: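 Rat microglia were primed with E. coli LPS and then stimulated with PMA (1 μM) for about 70 min. LDH release was measured as short-term viability. LDH50 is the concentration causing release of 50% of the total cellular LDH content. Data come from 1–4 independent experiments.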

Values after ≈ are worked out from the molar mass of the structure shown.

As a reminder, the MIC is the least concentration at which growth counts as inhibited. What is called IC50 is the point on the concentration scale where inhibition reaches its midpoint. Consider `[C-]#[N+][C@@]12CCC(=C)[C@H]3[C@H](CC(C)(C)NC(=O)CN(CCC(C)C)C(=O)c4ccncc4)C[C@H](C)[C@@H](CC[C@@H]1C)[C@@H]32`, for which 14.9 µg/mL (≈ 27.2 µM) was the least that counted as inhibitory in series [1] (MIC). The IC50 with Plasmodium falciparum was 0.0115 µM; in the series with Vero, 19.8 µM; in series [3], more than 10 µM; in series [4], 3 µM. Also, the selectivity ratio in series [2] was determined as 1720. The CC50 in series [5] was more than 10 µM.
For `[C-]#[N+][C@@]12CCC(=C)[C@H]3[C@H](CC(C)(C)NC(=O)CN(CCNc4ccnc5cc(Cl)ccc45)C(C)=O)C[C@H](C)[C@@H](CC[C@@H]1C)[C@@H]32`, the MIC in series [1] was 17.9 µg/mL (≈ 29 µM). Moreover, the IC50 in the series on Plasmodium falciparum came to 0.0111 µM; in the series with Vero, 28.6 µM; in series [3], 1.7 µM; in series [4] it was 0.8 µM. In addition, the selectivity ratio in series [2] was 2570. Besides, the CC50 in series [5] worked out at 5 µM.
As for `[C-]#[N+][C@@]12CCC(=C)[C@H]3[C@H](CC(C)(C)NC(=O)CN(CCNc4ccnc5cc(Cl)ccc45)C(=O)c4ccncc4)C[C@H](C)[C@@H](CC[C@@H]1C)[C@@H]32`, the minimal inhibitory concentration (MIC) in series [1] was determined as 52 µg/mL (≈ 76.3 µM). Besides, the IC50 turned out to be 0.0036 µM in the series on Plasmodium falciparum, 25.8 µM in the series on Vero, 5 µM in series [3] and 0.9 µM in series [4]. Moreover, the selectivity ratio in series [2] was found to be 7150. For the same compound, the CC50 in series [5] was determined as 5 µM.
In series [1], `[C-]#[N+][C@@]12CCC(=C)[C@H]3[C@H](CC(C)(C)NC(=O)CNC(=O)c4ccncc4)C[C@H](C)[C@@H](CC[C@@H]1C)[C@@H]32` returned an MIC of 102 µg/mL (≈ 214 µM). Further, the IC50 is 0.0063 µM in the series on Plasmodium falciparum, more than 10 µM in series [3] and 1.1 µM in series [4]. Also, the CC50 in series [5] is more than 10 µM.
`[C-]#[N+][C@@]12CCC(=C)[C@H]3[C@H](CC(C)(C)NC(=O)C(c4ccccc4)N(CCC(C)C)C(=O)c4ccncc4)C[C@H](C)[C@@H](CC[C@@H]1C)[C@@H]32` (mixture of isomers): it took 56.4 µg/mL to inhibit growth in series [1] (MIC). The IC50 is 0.013 µM with Plasmodium falciparum, 49.2 µM in the series with Vero, more than 10 µM in series [3] and 0.1 µM in series [4]. Further, in series [2], the selectivity ratio came to 3780. Besides, in series [5], the CC50 was more than 10 µM.
`[C-]#[N+]C(C)(C)C[C@@H]1C[C@H](C)[C@H]2CC[C@H](C)[C@@]3([N+]#[C-])CCC(=C)[C@@H]1[C@H]23` [DIISOCYANOAMPHILECTENE] registered an MIC in series [1] of 3.2 µg/mL (≈ 9.86 µM). Further, the IC50 with Plasmodium falciparum was 0.0012 µM; in the series on Vero, 99.7 µM; in series [3], more than 10 µM; in series [4], 0.23 µM. Moreover, in series [2], the selectivity ratio came out at 83100. Moreover, the CC50 in series [5] was more than 10 µM.
`NNC(=O)c1ccncc1` [ISONIAZID] yielded an MIC in series [1] of 0.44 µg/mL (≈ 3.21 µM).
